Results pooled from the literature.
HTR1E: 5-hydroxytryptamine receptor 1E (HTR1E, Homo sapiens, UniProt P28566)
AVPR2: Vasopressin V2 receptor (AVPR2, Homo sapiens, UniProt P30518)

CC(C)=CCNc1ncnc2c1ncn2[C@@H]1O[C@H](CO)[C@@H](O)[C@H]1O  EC50 (Adenosine receptor A3 (ADORA3, Homo sapiens, UniProt P0DMS8, V169L); G protein activation, agonist): 1.2 µM
COc1ccccc1N1CCN(CCCCN2C(=O)c3ccccc3C2=O)CC1  EC50 (HTR1E; G protein activation, agonist, BRET): 2.17 µM
CC(C)=CCn1cnc(=N)c2[nH]cnc21  EC50 (G-protein coupled receptor 84 (GPR84, Homo sapiens, UniProt Q9NQS5); cAMP, agonist, luciferase): 32 µM
CC1=NN(/C(=N\c2ccccc2F)Nc2nnc(C)s2)C(c2ccc(C)cc2)S1 (stereo not drawn)  EC50 (AVPR2; cAMP, positive allosteric modulator): 41.4 µM
CN(C)CCOC1=Cc2ccccc2Sc2ccc(Cl)cc21  EC50 (HTR1E; G protein activation, agonist, BRET): 0.622 µM
CC1=NN(/C(=N/c2nnc(C)s2)Nc2ccc(C)c(C)c2)C(c2ccc(F)c(C(F)(F)F)c2)S1 (stereo not drawn)  EC50 (AVPR2; cAMP, positive allosteric modulator): > 50 µM
CN1CCN2c3ncccc3Cc3ccccc3C2C1 (stereo not drawn)  EC50 (HTR1E; G protein activation, agonist, BRET): 0.755 µM
CN(C)c1ncnc2c1ncn2[C@@H]1O[C@H](CO)[C@@H](O)[C@H]1O  EC50 (Adenosine receptor A3 (ADORA3, Homo sapiens, UniProt P0DMS8, I253Q); G protein activation, agonist): 46 µM
CCCc1ccc(/N=C(/Nc2nnc(C)s2)N2N=C(C)SC2c2ccc(C)cc2)cc1 (stereo not drawn)  EC50 (AVPR2; cAMP, positive allosteric modulator): 3.9 µM
